NPY Y2 blocker = NPY-Y2 receptor antagonists, primary screen, cell-based | inhibition, % at 2.7 µM | 0.99% of 140,000 active | AID 793, 2007 | NPY-Y2 expressing cells, antagonist mode | Neuropeptide Y receptor type 2 (Homo sapiens), P49146; in the data active = inhibition above about 17%
Target sequence (P49146 whole entry, looked up): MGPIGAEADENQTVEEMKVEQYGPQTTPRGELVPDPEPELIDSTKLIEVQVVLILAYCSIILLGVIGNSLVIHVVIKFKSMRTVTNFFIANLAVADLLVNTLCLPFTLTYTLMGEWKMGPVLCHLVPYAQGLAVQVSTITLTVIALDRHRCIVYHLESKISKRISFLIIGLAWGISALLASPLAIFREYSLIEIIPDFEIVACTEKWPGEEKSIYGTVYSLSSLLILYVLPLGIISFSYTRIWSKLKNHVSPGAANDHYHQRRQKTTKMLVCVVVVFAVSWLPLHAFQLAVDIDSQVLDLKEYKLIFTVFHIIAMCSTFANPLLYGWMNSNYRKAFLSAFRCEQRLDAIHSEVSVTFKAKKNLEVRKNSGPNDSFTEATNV
NPY2 pot ag = NPY-Y2 potentiators or agonists, primary screen, cell-based | Neuropeptide Y receptor type 2 (Homo sapiens), P49146 | cells expressing NPY-Y2, potentiator/agonist read-out | activation, % at 3.6 µM | 0.45% of 220,000 active | AID 1359, 2008; in the data active = activation above about 27%;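 note: cells stimulated with NPY near EC25 plus isoproterenol at EC100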
NPY1 pot ag = NPY-Y1 receptor potentiators or agonists, primary screen, cell-based | NPY-Y1 expressing cells, potentiator/agonist activation | activation, % at 3.6 µM | 0.37% of 220,000 active | AID 1304, 2008; in the data active = activation above about 33%, passing the limit was not always enough;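 note: cells stimulated with NPY at EC10 then isoproterenol at EC100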
NPY-Y1 antag = NPY-Y1 receptor antagonists, primary screen, cell-based; Neuropeptide Y receptor type 1 (Homo sapiens), P25929; HEK293-CNG Y1 cells, membrane potential fluorescence; NPY at EC95, then isoproterenol; inhibition, % at 3.6 µM; 1% of 200,000 active;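 active = inhibition above the campaign mean inhibition of all tested compounds plus 3 SD, cut at about 20% in these data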
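Material: HEK293 cells co-expressing NPY Y1 receptor and cyclic-nucleotide gated channel. Timing: compound incubation 1 h at room temperature, readout 45 min post-stimulation. Signal: fluorescence, membrane potential probe.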
NPY-Y1 ant conf = NPY-Y1 receptor antagonists, retest of hits, confirmation, HEK293-CNG cells, membrane potential fluorescence, triplicate. cAMP; NPY challenge against isoproterenol-raised cAMP. 21% of 1,200 active. shares compounds with NPY-Y1 antag. inhibition, % at 3.6 µM; in the data active = inhibition above about 20%
NPY2 antag ctr = NPY-Y2 receptor antagonists, selectivity check, confirmation, counter-screen for NPY-Y1 antagonist project, HEK293-CNG cells, membrane potential fluorescence, triplicate | shares compounds with NPY-Y1 antag | antagonism; cells given NPY, then isoproterenol | inhibition, % at 3.6 µM | 28% of 1,200 active | AID 1255, 2008; in the data active = inhibition above about 17%
NPY-Y1 pot conf = NPY-Y1 potentiators or agonists, confirmation, cell-based; activation, % at 3.6 µM; AID 1546, 2009; shares compounds with NPY1 pot ag; 20% of 280 active; cell-based NPY-Y1 potentiator/agonist assay;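 note: cells challenged with NPY at its EC10 plus isoproterenol stimulus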
NPY-Y2 counter = NPY-Y2 potentiators or agonists, counter-screen for NPY-Y1 potentiator project, cell-based, fluorescence; shares compounds with NPY1 pot ag; HEK293-CNG cells, membrane-potential fluorescence (FLIPR), 1536-well; activation, % at 3.6 µM; 20% of 280 active; AID 1649, 2009; in the data active = activation above about 33%
NPY-Y1 ag = NPY-Y1 direct agonists without NPY, confirmation, counter-screen for NPY-Y1 potentiator project, cell-based, fluorescence; shares compounds with NPY1 pot ag; HEK293 Y1-CNGC, membrane potential fluorescence, agonist mode; activation, % at 3.6 µM; 50% of 280 active;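 active = percent activation above the mean of DMSO-only control wells plus 3 SD of those wells, cut at about 18% in these data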;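 note: cells challenged with isoproterenol plus Ro 20-1724 with no NPY in test wells; Y1 agonism lowers isoproterenol-driven cAMP and reduces probe fluorescence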
NPY-Y2 ag = NPY-Y2 direct agonists without NPY, counter-screen for NPY-Y1 potentiator project, cell-based, fluorescence; HEK293 Y2-CNGC, membrane potential fluorescence, agonist mode; shares compounds with NPY1 pot ag; 67% of 280 active; AID 1698, 2009; activation, % at 3.6 µM;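 active = activation above the solvent-only control wells' mean plus 3 SD, cut at about 11% in these data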;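 note: agonism lowers cAMP so well fluorescence drops in active wells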
CNGC counter = CNGC cAMP sensor activity inhibitors, counter-screen for NPY-Y1 potentiator/agonist project, cell-based, HEK293-CNG parental, membrane potential fluorescence, Y1 set; inhibition, % at 3.6 µM; shares compounds with NPY1 pot ag; isoproterenol cAMP; 42% of 280 active;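 active = inhibition above the mean of stimulated solvent-only control wells plus 3 SD, cut at about 22% in these data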
NPY-Y2 pot conf = NPY-Y2 potentiators or agonists, confirmation, cell-based | AID 1539, 2009 | activation, % at 3.6 µM | cell-based NPY-Y2 potentiator/agonist assay | shares compounds with NPY2 pot ag | 20% of 450 active; in the data active = activation above about 33%
NPY-Y1 potentiator = NPY-Y1 potentiators or agonists, counter-screen for NPY-Y2 potentiator project, cell-based, fluorescence; shares compounds with NPY2 pot ag; Y1 HEK293-CNG cells, membrane potential fluorescence; activation, % at 3.6 µM; 20% of 450 active;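 note: cells stimulated with submaximal NPY then isoproterenol with phosphodiesterase inhibitor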
NPY-Y1 agonist 2 = NPY-Y1 direct agonists, selectivity assay for NPY-Y2 potentiator project, cell-based, fluorescence. activation, % at 3.6 µM. HEK293 Y1-CNGC, membrane potential fluorescence, agonism. 37% of 450 active. shares compounds with NPY2 pot ag;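 active = activation above the mean of DMSO-only control wells plus 3 SD, cut at about 18% in these data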;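 note: cells stimulated with 1 µM isoproterenol plus the PDE inhibitor Ro 20-1724; Y1 agonists lower the membrane potential dye signal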
CNGC inh = CNGC cAMP sensor activity inhibitors, counter-screen for NPY-Y2 potentiator project, cell-based, HEK293-CNG parental, membrane potential fluorescence | shares compounds with NPY2 pot ag | isoproterenol cAMP | inhibition, % at 3.6 µM | 32% of 450 active;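 active = inhibition above the control-well mean plus 3 SD of those wells, cut at about 22% in these data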
NPY-Y2 ag 2 = NPY-Y2 direct agonists, counter-screen for NPY-Y2 potentiator project, cell-based, fluorescence; shares compounds with NPY2 pot ag; HEK293 Y2/CNGC cells, membrane potential fluorescence, agonist mode; activation, % at 3.6 µM; 56% of 450 active; AID 1710, 2009;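 active = activation above the mean of solvent-only control wells plus 3 SD, cut at about 10% in these data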;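 note: cells stimulated by isoproterenol with no NPY added so direct agonism is tested; agonism lowers probe fluorescence through less cAMP and CNG channel opening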
Large screens that a line does not name were inactive (follow-up assays come after a bar, where shown). In the library only some 1.9% were active in any assay of this set; here they are far more common. Cut-off read from the data, not from the text of the source, unless noted: active = activation above about 45%; inactive = the rest.

O=c1[nH]c(=O)n(CCc2ccccc2)c(O)c1C=NC1CC1	NPY2 pot ag 73 (no result: NPY Y2 blocker, NPY-Y1 antag) | NPY-Y2 pot conf inactive | NPY-Y1 potentiator inactive | NPY-Y1 agonist 2 inactive | CNGC inh inactive | NPY-Y2 ag 2 inactive
Cc1ccc2c(c1)C1CN(C)CCC1N2C(=O)c1cccnc1Cl (stereo not given)	none (no result: NPY Y2 blocker, NPY-Y1 antag)
CCC(=NCc1ccc(F)cc1)c1c(O)n(C)c(=O)n(C)c1=O	NPY1 pot ag 37 | NPY-Y1 pot conf inactive | NPY-Y2 counter inactive | NPY-Y1 ag inactive | NPY-Y2 ag inactive | CNGC counter inactive
C=CCNC(=S)Nc1ccc(OC(=O)Nc2ccc(Cl)c(Cl)c2)cc1	NPY2 pot ag 83 (no result: NPY Y2 blocker, NPY-Y1 antag) | NPY-Y2 pot conf inactive | NPY-Y1 potentiator inactive | NPY-Y1 agonist 2 inactive | CNGC inh inactive | NPY-Y2 ag 2 inactive
CN1CCN(c2cccc3c2C(=O)c2ccccc2C3=O)CC1	NPY2 pot ag 33 | NPY-Y2 pot conf inactive | NPY-Y1 potentiator inactive | NPY-Y1 agonist 2 18 | CNGC inh 24 | NPY-Y2 ag 2 33
Cc1ccc2c(c1)C1CN(C)CCC1N2C(=O)c1cn(-c2ccccc2)nc1-c1ccccc1 (stereo not given)	NPY-Y1 antag 70 (no result: NPY Y2 blocker) | NPY-Y1 ant conf inactive | NPY2 antag ctr 25
O=C(Nc1ccncc1)c1cccn(Cc2ccccc2)c1=O	NPY2 pot ag 34 (no result: NPY Y2 blocker) | NPY-Y2 pot conf inactive | NPY-Y1 potentiator inactive | NPY-Y1 agonist 2 inactive | CNGC inh inactive | NPY-Y2 ag 2 inactive
CN1CCN(c2ccccc2N)CC1	none
CC(C)CCN1CCN(Cc2c(F)cccc2Cl)CC1CCO (stereo not given)	none (no result: NPY Y2 blocker)
CN(C)CCCN=Cc1c(O)n(CCc2ccccc2)c(=O)[nH]c1=O	none
Cc1cc(=O)n(-c2ccccc2)n1-c1ccccc1	none
CC(C)OC1CCCC(O)C1CC(=O)O (stereo not given)	none (no result: NPY Y2 blocker, NPY-Y1 antag)
